From PubChem
Only some compounds are listed: those with a hit (about 3.5% of all), similar ones and a draw of the others.
PGC1a acetyl inh: inhibitors of PGC1a acetylation signal, primary screen, cell-based, U2OS, AlphaScreen, inhibitor mode; AlphaScreen anti-acetyl-lysine; with virally co-expressed GCN5 acetyltransferase; inhibition, % at 15.6 µM; hit rate 0.17% among 350,000;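 active = every replicate shows inhibition of at least 40%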
DENV2 CPE: inhibitors of DENV2 cytopathic effect, primary screen, cell-based, plate reader, single concentration; AID 651640, 2012; hit rate 1.7% among 350,000; CPE inhibition, % at 9.99 µM; DENV2-infected cells, cytopathic effect rescue; in the data active = CPE inhibition above about 20%, passing the limit was not always enough; tested in BHK-21 cells
PglD inh: C. jejuni PglD acetyltransferase inhibitors, primary screen, biochemical, DTNB colorimetric, single point; inhibition, % at 12.5 µM; UDP-N-acetylbacillosamine N-acetyltransferase PglD (Campylobacter jejuni); hit rate 0.098% among 360,000; purified PglD enzyme, DTNB colorimetric CoA detection; in the data active = inhibition above about 16%, passing the limit was not always enough
HIV Env fusion: inhibitors of HIV-1 Env-driven cell-cell fusion, primary screen, HeLa-JRFL effector, CEM21 target cells, luciferase; inhibition, % at 12.3 µM; hit rate 1.1% among 360,000; AID 651610, 2012;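 active = mean replicate inhibition score of at least 50 and every replicate individually at or above 50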
FN deposit inh: inhibitors of fibronectin matrix deposition, primary screen, AH1F cells, Alexa488-fibronectin fluorescence, plate reader. AH1F fibroblasts, overnight. inhibition, % at 12.6 µM. hit rate 0.086% among 350,000. AID 743247, 2014;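 active = mean inhibition across replicates of 30% or more, regardless of how many single replicates reach that level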
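Measured by – fluorescence 485/525 nm · System – AH1F fibroblast monolayer, labelled fibronectin deposition · Amount – 10000 cells per well · Buffer or medium – serum-reduced DMEM (2% serum) · Doses – single dose, pinned · Also added – fluorescent fibronectin at 24 nM final · Schedule – 1 h cell attachment, overnight exposure to compound and label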
Ecoli rRNA inh: reduced GFP signal of wild-type E. coli, primary screen, bacterial rRNA inhibitor project, GFP/RFP fluorescence, OD600, single point. E. coli WT GFP vs humanized-ribosome RFP mutants, 24 h; stronger effect = lower value; DMSO median 0, no signal -100. GFP signal change (wild-type ribosome), % (no concentration beside the values). hit rate 1.6% among 350,000. AID 720706, 2013;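 active = significant combined selectivity score with lowered wild-type GFP, culture density cut under 30%, mutant RFP and density less affected; inactive = any of these conditions unmet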
Numbers stand for hits; . = inactive; / = no result shown; ! = not active in a repeat; [ ] = remark or other dose.

SMILES	PGC1a acetyl inh	DENV2 CPE	PglD inh	HIV Env fusion	FN deposit inh	Ecoli rRNA inh
O=C(NCc1cccnc1)Nc1cccc(NC(=O)NCc2cccnc2)c1	/	/	.	.	.	/
O=c1c2ccccc2sn1-c1nccs1	.	.	/	.	38	.
C[C@H]1CCCCO[C@@H](CN(C)Cc2ccncc2)[C@@H](C)CN([C@@H](C)CO)C(=O)c2cc(NS(=O)(=O)c3ccccc3)ccc2O1	.	.	.	.	.	.
C[C@H](CO)N1C[C@H](C)[C@H](CN(C)Cc2ccccc2)Oc2ccc(NC(=O)Nc3cccc4ccccc34)cc2CC1=O	/	.	.	60.2[16.7 µM]	/	.
Cc1noc(C)c1NC(=O)N1C[C@H](O)COC[C@H]2O[C@H](CC(=O)N[C@@H]3CCN(Cc4ccccc4)C3)CC[C@@H]21	/	/	/	/	.	.
C[C@@H]1CCCCO[C@@H](CN(C)Cc2ccc3c(c2)OCO3)[C@H](C)CN([C@@H](C)CO)C(=O)c2cc(NS(=O)(=O)c3cccs3)ccc2O1	.	112!	.	.	/	.
COCCNC(=O)C[C@H]1CC[C@H]2[C@@H](COc3ccc(NC(=O)C4CCOCC4)cc3C(=O)N2C)O1	.	.	.	/	.	.
COc1ccc(S(=O)(=O)N[C@H]2CC[C@@H](CCNC(=O)CN3CCOCC3)O[C@@H]2CO)cc1	.	.	.	.	.	.
O=C(c1cc(Br)c(Br)s1)N1CCOCC1	/	.	.	63	.	.
C[C@H]1CN([C@@H](C)CO)C(=O)c2cc(C#CC3CCCC3)cnc2O[C@@H]1CN(C)C(=O)C1CCC1	.	.	.	.	/	.
CC(=O)N(C)C[C@H]1Oc2ncc(-c3ccc(F)cc3)cc2C(=O)N([C@@H](C)CO)C[C@@H]1C	.	.	.	.	.	.
CCc1csc(N2[C@@H](C#N)[C@H](c3ccc(C#Cc4ccc(F)cc4)cc3)[C@@H]2CO)n1	.	.	.	.	.	.
CNC(=O)c1ccc(-c2cc3onc(-c4ccccc4)c3c(=O)n2C)cc1	.	.	.	.	.	-28
COCC(=O)N1C[C@@H](C)[C@H](OC)CN(C)C(=O)c2ccc(NC(=O)c3ccccc3)cc2OC[C@@H]1C	.	.	.	/	.	.
COc1ccc(S(=O)(=O)N(C)C[C@H]2Oc3ccc(NS(=O)(=O)c4cccs4)cc3CC(=O)N([C@@H](C)CO)C[C@@H]2C)cc1	.	26.3	.	.	/	.
COc1cccc(C(=O)/C=C2\Sc3ccccc3N2C)c1	.	.	.	.	.	-28.5
COc1ccc(NC(=O)NCCCN2CCN(c3cc(C)ccc3C)CC2)cc1	/	.	.	58.8	.	.
CCCNC(=O)N1CC2(C1)[C@H](c1ccccc1)[C@H](CO)N2C(=O)C1CCCCC1	.	65.1	/	/	.	.
CCNC(=O)[C@@H]1[C@@H](CO)[C@@H]2Cn3c(ccc(-c4ccc(F)cc4)c3=O)[C@@H]2N1C(=O)Cc1cccnc1	/	.	.	.	/	.
CCCC(=O)N1C[C@@H]2[C@H](c3ccccc31)[C@@H](CO)N2C(=O)CC1CC1	.	/	.	/	/	.
COc1ccc(NC(=O)N(C)C[C@@H]2OCCCC[C@@H](C)Oc3ccc(NS(=O)(=O)c4ccc(C)cc4)cc3C(=O)N([C@@H](C)CO)C[C@@H]2C)cc1	.	.	.	.	.	.
CCOC(=O)Cc1csc(SCC(=O)Nc2cc(Cl)ccc2Oc2ccccc2)n1	.	/	/	/	/	/
O=C(Nc1ccc(Oc2ccccc2)cc1)C1CCN(c2c3c(nc4ncnn24)CCC3)CC1	.	/	.	103.3	.	/
CCCCc1c(O)nc(SCC(=O)c2ccccc2)n(-c2ccccc2)c1=O	.	.	.	.	.	-18
CN(C)S(=O)(=O)c1cc(NC(=O)CN2CCc3ccccc32)ccc1Cl	74.6	.	/	.	.	.
SMILES	PGC1a acetyl inh	DENV2 CPE	PglD inh	HIV Env fusion	FN deposit inh	Ecoli rRNA inh
COc1ccccc1NC(=O)N[C@@H]1CC[C@H](CC(=O)N[C@H](C)c2ccccc2)O[C@@H]1CO	.	.	.	75[16.7 µM]	.	.
CC1(Cc2cccc(F)c2)C(=O)Nc2ccc(S(=O)(=O)NC3CCCCC3)cc21 (stereo not given)	.	.	.	58	.	.
C[C@H](NC(=O)[C@@H]1[C@@H](CO)[C@@H]2Cn3c(ccc(-c4ccncc4)c3=O)[C@H]1N2C)c1ccccc1	.	.	.	/	/	.
C[C@H]1CN([C@@H](C)CO)C(=O)Cc2cc(NC(=O)c3ccncc3)ccc2O[C@@H]1CN(C)C(=O)Nc1ccc2c(c1)OCO2	.	.	.	.	/	.
COc1ccc(NC(=O)N(C)C[C@H]2Oc3ccc(NC(=O)Nc4ccc5c(c4)OCO5)cc3CC(=O)N([C@H](C)CO)C[C@@H]2C)cc1	.	.	.	.	/	.
COc1cc2c(cc1NC(=S)Nc1cccc3ccccc13)oc1ccccc12	.	/	.	/	/	/
C[C@H](CO)N1C[C@H](C)[C@H](CN(C)S(=O)(=O)c2ccc(F)cc2)Oc2c(NS(=O)(=O)c3ccccc3)cccc2C1=O	.	.	.	.	/	.
CN(C)S(=O)(=O)c1ccc(C(=O)Nc2ccc3c(c2)CCC3)cc1	.	.	.	.	.	.
O=C(c1ccc2c(c1)OCO2)N1CC[C@@H]2[C@H](CO)Nc3ccc(-c4ccccc4)cc3[C@@H]21	.	23	.	/	.	.
C[C@H]1CN([C@@H](C)CO)C(=O)Cc2cc(NS(C)(=O)=O)ccc2O[C@H]1CN(C)Cc1ccc(C(=O)O)cc1	.	.	.	.	/	.
Cc1ccc(-c2ccc3c(c2)O[C@@H](CN(C)C(=O)CC2CC2)[C@@H](C)CN([C@H](C)CO)S3(=O)=O)cc1	.	.	.	/	.	.
CN(C)C(=O)c1cccc(-c2ccccc2[C@@H]2[C@H](C#N)N(C(=O)C3CCCCC3)[C@H]2CO)c1	.	73	/	/	.	.
